The source made the active and inactive calls. The rule behind the calls is not given here.
Columns and labels:
[1] = tested on: Sagittaria latifolia; assay: Herbicidal activity against Sagittaria latifolia (broadleaf arrowhead) under paddy conditions; format: functional, organism-based
[2] = tested on: Sagittaria latifolia; assay: Pre-emergence herbicidal activity against Sagittaria latifolia (broadleaf arrowhead); format: functional, organism-based
[3] = tested on: Sagittaria latifolia; assay: Post-emergence herbicidal activity against Sagittaria latifolia (broadleaf arrowhead); format: functional, organism-based
[4] = tested on: Schoenoplectus acutus; assay: Herbicidal activity against Schoenoplectus acutus (hardstem bulrush) under paddy conditions; format: functional, organism-based
[5] = tested on: Schoenoplectus acutus; assay: Post-emergence herbicidal activity against Schoenoplectus acutus (hardstem bulrush); format: functional, organism-based
[6] = tested on: Schoenoplectus acutus; assay: Pre-emergence herbicidal activity against Schoenoplectus acutus (hardstem bulrush); format: functional, organism-based
[7] = tested on: Echinochloa crus-galli; assay: Herbicidal activity against Echinochloa crus-galli (barnyard grass) under paddy conditions; format: functional, organism-based
[8] = tested on: Echinochloa crus-galli; assay: Post-emergence herbicidal activity against Echinochloa crus-galli (barnyard grass); format: functional, organism-based
[9] = tested on: Oryza sativa; assay: Herbicidal activity against Oryza sativa (rice) under paddy conditions; format: functional, organism-based
[10] = tested on: Echinochloa crus-galli; assay: Pre-emergence herbicidal activity against Echinochloa crus-galli (barnyard grass); format: functional, organism-based
[11] = tested on: Oryza sativa; assay: Pre-emergence herbicidal activity against Oryza sativa (rice); format: functional, organism-based
[12] = tested on: Abutilon theophrasti; assay: Post-emergence herbicidal activity against Abutilon theophrasti (velvetleaf); format: functional, organism-based
[13] = tested on: Oryza sativa; assay: Post-emergence herbicidal activity against Oryza sativa (rice); format: functional, organism-based
[14] = tested on: Abutilon theophrasti; assay: Pre-emergence herbicidal activity against Abutilon theophrasti (velvetleaf); format: functional, organism-based
[15] = tested on: Convolvulaceae; assay: Herbicidal activity against Convolvulaceae (morning glory family) under paddy conditions; format: functional, organism-based
[16] = tested on: Convolvulaceae; assay: Post-emergence herbicidal activity against Convolvulaceae (morning glory family); format: functional, organism-based
[17] = tested on: Avena sativa; assay: Herbicidal activity against Avena sativa under paddy conditions; format: functional, organism-based
[18] = tested on: Convolvulaceae; assay: Pre-emergence herbicidal activity against Convolvulaceae (morning glory family); format: functional, organism-based
[19] = tested on: Avena sativa; assay: Pre-emergence herbicidal activity against Avena sativa; format: functional, organism-based
[20] = tested on: Avena sativa; assay: Post-emergence herbicidal activity against Avena sativa; format: functional, organism-based
[21] = tested on: Spodoptera litura; assay: Insecticidal activity against Spodoptera litura; format: functional, organism-based
[22] = tested on: Tetranychus cinnabarinus; assay: Insecticidal activity against Tetranychus cinnabarinus (carmine spider mite); format: functional, organism-based
[23] = tested on: Culex pipiens pallens; assay: Insecticidal activity against Culex pipiens pallens (mosquito) at 3 to 5 ppm; format: functional, organism-based
[24] = tested on: Musca domestica; assay: Insecticidal activity against Musca domestica (house fly); format: functional, organism-based
[25] = tested on: Rhizoctonia solani; assay: Fungicidal activity against Rhizoctonia solani at 500 ppm after 7 days by poisoned food technique; format: functional; settings: 168 h, read-out: GI
Procedure, shortened: (§1)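 Cultures kept on potato dextrose agar. Each compound, dissolved in acetone, was added to potato dextrose agar at a final 500 ppm (w/v) (poisoned food technique). A disc cut from the periphery of a seven-day-old culture was inoculated onto each set. Control sets held potato dextrose agar only. The read-out is percentage inhibition of fungal growth relative to control.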

[26] = tested on: Helminthosporium; assay: Fungicidal activity against Helminthosporium oryzae at 500 ppm after 7 days by poisoned food technique; format: functional; settings: 168 h, read-out: GI; procedure, shortened: as §1

| Structure (SMILES) | Activity [1] | Activity [2] | Activity [3] | Activity [4] | Activity [5] | Activity [6] | Activity [7] | Activity [8] | Activity [9] | Activity [10] | Activity [11] | Activity [12] | Activity [13] | Activity [14] | Activity [15] | Activity [16] | Activity [17] | Activity [18] | Activity [19] | Activity [20] | other results |
| --- | --- | --- | --- | --- | --- | --- | --- | --- | --- | --- | --- | --- | --- | --- | --- | --- | --- | --- | --- | --- | --- |
| Cc1ccc2[nH]c(CSc3nnc(-c4ccccc4)o3)nc2c1 | inactive | inactive | inactive | inactive | inactive | inactive | inactive | inactive | inactive | inactive | inactive | inactive | inactive | inactive | inactive | inactive | inactive | inactive | inactive | inactive | Activity [21]: inactive; Activity [22]: inactive; Activity [23]: Active; Activity [24]: inactive; inhibition of growth at 500 ppm [25]: 61.3%; inhibition of growth at 500 ppm [26]: 65.3% |
| c1ccc2[nH]c(CSc3nnc(-c4ccncc4)o3)nc2c1 | inactive | inactive | inactive | inactive | inactive | inactive | inactive | inactive | inactive | inactive | inactive | inactive | inactive | inactive | inactive | inactive | inactive | inactive | inactive | inactive | Activity [21]: inactive; Activity [22]: inactive; Activity [23]: Active; Activity [24]: inactive; inhibition of growth at 500 ppm [25]: 32%; inhibition of growth at 500 ppm [26]: 49.8% |
| Nn1c(SCc2nc3ccccc3[nH]2)nnc1-c1ccc(Cl)cc1 | inactive | inactive | inactive | inactive | inactive | inactive | inactive | inactive | inactive | inactive | inactive | inactive | inactive | inactive | inactive | inactive | inactive | inactive | inactive | inactive | Activity [21]: inactive; Activity [22]: inactive; Activity [23]: Active; Activity [24]: inactive; inhibition of growth at 500 ppm [25]: 20%; inhibition of growth at 500 ppm [26]: 45.3% |
| Clc1ccccc1-c1nnc(SCc2nc3ccccc3[nH]2)s1 | inactive | inactive | inactive | inactive | inactive | inactive | inactive | inactive | inactive | inactive | inactive | inactive | inactive | inactive | inactive | inactive | inactive | inactive | inactive | inactive | Activity [21]: inactive; Activity [22]: inactive; Activity [23]: Active; Activity [24]: inactive; inhibition of growth at 500 ppm [25]: 49.8%; inhibition of growth at 500 ppm [26]: 68.2% |
| Nn1c(SCc2nc3ccccc3[nH]2)nnc1-c1cccc(Cl)c1 | inactive | inactive | inactive | inactive | inactive | inactive | inactive | inactive | inactive | inactive | inactive | inactive | inactive | inactive | inactive | inactive | inactive | inactive | inactive | inactive | Activity [21]: inactive; Activity [22]: inactive; Activity [23]: Active; Activity [24]: inactive; inhibition of growth at 500 ppm [25]: 61.2%; inhibition of growth at 500 ppm [26]: 89.3% |
| Cc1ccc2[nH]c(CSc3nnc(-c4ccccc4)n3N)nc2c1 | inactive | inactive | inactive | inactive | inactive | inactive | inactive | inactive | inactive | inactive | inactive | inactive | inactive | inactive | inactive | inactive | inactive | inactive | inactive | inactive | Activity [21]: inactive; Activity [22]: inactive; Activity [23]: Active; Activity [24]: inactive; inhibition of growth at 500 ppm [25]: 70.5%; inhibition of growth at 500 ppm [26]: 81.2% |
| Clc1cccc(-c2nnc(SCc3nc4ccccc4[nH]3)s2)c1 | inactive | inactive | inactive | inactive | inactive | inactive | inactive | inactive | inactive | inactive | inactive | inactive | inactive | inactive | inactive | inactive | inactive | inactive | inactive | inactive | Activity [21]: inactive; Activity [22]: inactive; Activity [23]: Active; Activity [24]: inactive; inhibition of growth at 500 ppm [25]: 89.5%; inhibition of growth at 500 ppm [26]: 91.2% |
| c1ccc(-c2nnc(SCc3nc4ccccc4[nH]3)o2)cc1 | inactive | inactive | inactive | inactive | inactive | inactive | inactive | inactive | inactive | inactive | inactive | inactive | inactive | inactive | inactive | inactive | inactive | inactive | inactive | inactive | Activity [21]: inactive; Activity [22]: inactive; Activity [23]: Active; Activity [24]: inactive; inhibition of growth at 500 ppm [25]: 65.2%; inhibition of growth at 500 ppm [26]: 73.5% |
| Nn1c(SCc2nc3ccccc3[nH]2)nnc1-c1ccccc1 | inactive | inactive | inactive | inactive | inactive | inactive | inactive | inactive | inactive | inactive | inactive | inactive | inactive | inactive | inactive | inactive | inactive | inactive | inactive | inactive | Activity [21]: inactive; Activity [22]: inactive; Activity [23]: Active; Activity [24]: inactive; inhibition of growth at 500 ppm [25]: 74.5%; inhibition of growth at 500 ppm [26]: 92.5% |

Reference: ChEMBL document CHEMBL3046353, “Synthesis and fungicidal activity of some 5-membered heterocyclic derivatives containing benzimidazoles” (1993)
